Measured values collected from several papers.
Each line is one published result; the experiments were not run side by side.
MAL12: Alpha-glucosidase MAL12 (MAL12, Saccharomyces cerevisiae S288c, UniProt P53341)
ADRA1A: Alpha-1A adrenergic receptor (ADRA1A, Homo sapiens, UniProt P35348)
MAP3K7: Mitogen-activated protein kinase kinase kinase 7 (MAP3K7, Homo sapiens, UniProt O43318)

CCCCCCCCCCCCCC(=O)OCC(C)(C)CC1=C(O)C(=O)c2ccccc2C1=O  inhibition (MAL12; enzyme activity, inhibitor; 50 µM): > 70%
CC(=O)ON=C1C=CC(=C(C#N)c2ccccc2)C=C1  activity vs control (Glycogen synthase kinase 3 (Plasmodium falciparum, UniProt O77344); enzyme activity, inhibitor, ADP detection; 20 µM): 89%
COc1cc2c3c(c1OC)-c1c(OC)ccc(NC(C)=O)c1CC3N(C)CC2 (stereo not shown)  inhibition (ADRA1A; ligand displacement, radioligand; 10 µM): 10%
COc1cc(O)c2c(c1)O[C@H](c1ccccc1)CC2=O  inhibition (MAL12; enzyme activity, inhibitor, absorbance; 50 µM): 15.1%
CNC(=O)c1ccccc1Nc1nc(Nc2ccc(CO)nc2)ncc1Cl  remaining activity (MAP3K7; enzyme activity, inhibitor; 1 µM): 64.9%
O=c1cc(-c2ccc(O)c(O)c2)oc2cc(O)cc(O)c12  inhibition (MAL12; enzyme activity, inhibitor, absorbance; 50 µM): 34.4%
CCCCC(=O)Nc1ccc(-c2ccc3ncn(CCC)c(=O)c3c2)cn1  remaining binding (Wee1-like protein kinase 2 (WEE2, Homo sapiens, UniProt P0C1S8); binding, competition with immobilised ligand; 0.5 µM): 100%
COc1cc2c3c(c1OC)-c1c(OC)ccc(-c4ccc(C#N)cc4)c1CC3N(C)CC2 (stereo not shown)  inhibition (ADRA1A; ligand displacement, radioligand; 10 µM): 83%
Nc1ncnc2c1ncn2[C@@H]1O[C@H](COP(=O)(O)OP(=O)(O)OP(=O)(O)O)[C@@H](O)[C@H]1O  Km (Hexokinase HKDC1 (Homo sapiens, UniProt Q2TB90); enzyme activity, substrate; pH 8): 410 µM
CNC(=O)c1ccccc1Nc1nc(Nc2ccc(CO)cc2)ncc1Cl  remaining activity (MAP3K7; enzyme activity, inhibitor; 1 µM): 42.9%
C1=C/COCc2cc(ccc2OCCN2CCCC2)Nc2nccc(n2)-c2cccc(c2)COC/1  remaining binding (Tyrosine-protein kinase Lyn (LYN, Homo sapiens, UniProt P07948); binding; 0.1 µM): 88%
C#Cc1cnc(Nc2ccnc(CO)c2)nc1Nc1ccccc1S(C)(=O)=NC#N (stereo not shown)  remaining activity (MAP3K7; enzyme activity, inhibitor; 1 µM): 78.9%
O=C1C[C@@H](c2ccc(O)cc2)Oc2c(Br)c(O)c(Br)c(O)c21  inhibition (MAL12; enzyme activity, inhibitor, absorbance; 50 µM): 80.5%
